# From ChEMBL document CHEMBL1140884, “Oligodeoxyribonucleotide-based antagonists for Toll-like receptors 7 and 9” (2009)
# Activity calls are given as the source filed them. No cut-off for these calls is given here.
# Key:
# Mus musculus [1] = test: Inhibition of 5'-TCTGACRTTCT-X-TCTTRCAGTCT-3'-induced MIG production in C57BL/6 mouse treated 72 hrs before induction at 10 mg/kg, sc; type: functional; conditions: C57BL/6, sc, route subcutaneous
# Procedure, shortened: (§1)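 Female C57BL/6 mice (n=3) received antagonist 10 mg/kg sc in the right flank. After 72 h, TLR9 agonist 0.25 mg/kg sc was given in the left flank. Serum was taken 2 h after agonist and cytokines/chemokines were measured by Luminex multiplex assay. Representative of at least three experiments.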
# Mus musculus [2] = test: Inhibition of 5'-UGCUGUUCUG-X-GUCUUGUCGU-5'-induced IL12 production in C57BL/6 mouse treated 72 hrs before induction at 10 mg/kg, sc; type: functional; conditions: C57BL/6, sc, route subcutaneous
# Procedure, shortened: (§2)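 Female C57BL/6 mice, 6-8 weeks, n = 3, given antagonist 10 mg/kg sc in the right flank. After 72 h, agonist given sc in the left flank: TLR7/8 RNA agonist at 50 mg/kg or TLR9 agonist at 0.25 mg/kg. Serum collected 2 h after agonist by retro-orbital bleeding; cytokines/chemokines by mouse 20-plex Luminex bead assay.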
# Mus musculus [3] = test: Inhibition of 5'-TCTGACRTTCT-X-TCTTRCAGTCT-3'-induced IL6 production in C57BL/6 mouse treated 72 hrs before induction at 10 mg/kg, sc; type: functional; conditions: C57BL/6, sc, route subcutaneous; procedure, shortened: as §1
# [4] = target: T1, Toll-like receptor 9 (Mus musculus) (UniProt Q9EQU3); test: Antagonist activity at TLR9 in mouse J774 cells assessed as inhibition of 5'-TCTGACRTTCT-X-TCTTRCAGTCT-3'-induced NF-kappaB activation; type: functional, cell-based
# T1 sequence (whole entry): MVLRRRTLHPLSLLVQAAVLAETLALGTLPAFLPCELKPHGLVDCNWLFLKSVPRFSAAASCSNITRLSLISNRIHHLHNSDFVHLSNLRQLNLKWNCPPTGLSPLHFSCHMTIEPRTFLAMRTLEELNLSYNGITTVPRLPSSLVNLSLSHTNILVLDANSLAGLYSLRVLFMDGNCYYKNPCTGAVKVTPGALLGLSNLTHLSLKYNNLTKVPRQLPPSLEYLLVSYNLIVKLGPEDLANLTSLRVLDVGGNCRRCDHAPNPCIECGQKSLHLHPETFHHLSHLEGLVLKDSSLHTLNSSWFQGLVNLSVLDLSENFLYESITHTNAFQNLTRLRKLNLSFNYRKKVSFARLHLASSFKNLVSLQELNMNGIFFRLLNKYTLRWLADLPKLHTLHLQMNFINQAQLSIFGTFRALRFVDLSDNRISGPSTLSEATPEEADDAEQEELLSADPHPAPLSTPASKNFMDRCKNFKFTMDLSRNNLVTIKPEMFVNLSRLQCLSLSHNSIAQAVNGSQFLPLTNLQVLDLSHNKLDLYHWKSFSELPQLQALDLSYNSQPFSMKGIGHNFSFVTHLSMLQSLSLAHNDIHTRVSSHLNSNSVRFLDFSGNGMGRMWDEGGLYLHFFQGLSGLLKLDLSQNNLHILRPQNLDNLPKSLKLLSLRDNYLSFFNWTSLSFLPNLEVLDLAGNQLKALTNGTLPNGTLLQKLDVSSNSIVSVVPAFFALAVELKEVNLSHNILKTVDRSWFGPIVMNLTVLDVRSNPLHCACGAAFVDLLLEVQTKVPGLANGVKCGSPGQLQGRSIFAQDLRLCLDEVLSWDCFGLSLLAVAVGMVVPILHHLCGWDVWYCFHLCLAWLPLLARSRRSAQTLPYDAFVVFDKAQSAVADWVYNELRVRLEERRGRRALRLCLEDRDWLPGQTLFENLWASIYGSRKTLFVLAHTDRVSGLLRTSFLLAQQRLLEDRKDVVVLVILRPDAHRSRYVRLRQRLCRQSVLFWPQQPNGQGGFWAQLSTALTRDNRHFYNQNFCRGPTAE
# Procedure, shortened: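 J774 cells at 5×10^6 cells/well were preincubated with antagonist for 1 h. Agonist was then added: TLR9 agonist 1 µg/mL, an RNA-based TLR7/8 agonist, or LPS 100 ng/mL. Antagonist was used at 5–40 µg/mL or at the indicated agonist ratios. Nuclear extracts were taken 1 h after agonist and analysed by EMSA.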
# Mus musculus [5] = test: Inhibition of 5'-UGCUGUUCUG-X-GUCUUGUCGU-5'-induced IP10 production in C57BL/6 mouse treated 72 hrs before induction at 10 mg/kg, sc; type: functional; conditions: C57BL/6, sc, route subcutaneous; procedure, shortened: as §2
# Mus musculus [6] = test: Inhibition of 5'-TCTGACRTTCT-X-TCTTRCAGTCT-3'-induced KC production in C57BL/6 mouse treated 72 hrs before induction at 10 mg/kg, sc; type: functional; conditions: C57BL/6, sc, route subcutaneous; procedure, shortened: as §1
# Mus musculus [7] = test: Inhibition of 5'-TCTGACRTTCT-X-TCTTRCAGTCT-3'-induced MCP1 production in C57BL/6 mouse treated 72 hrs before induction at 10 mg/kg, sc; type: functional; conditions: C57BL/6, sc, route subcutaneous; procedure, shortened: as §1
# [8] = target: T1, Toll-like receptor 9 (Mus musculus); test: Agonist activity at TLR9 in mouse J774 cells assessed as of NF-kappaB activation; type: functional, cell-based
# Procedure, shortened: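 Murine J774 macrophages grown in DMEM with 10% FBS and plated at 5×10^6 cells/well. Nuclear extracts taken 1 h after agonist addition. NF-κB detected by EMSA on native polyacrylamide gels with autoradiography.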
# Mus musculus [9] = test: Inhibition of 5'-UGCUGUUCUG-X-GUCUUGUCGU-5'-induced IL6 production in C57BL/6 mouse treated 72 hrs before induction at 10 mg/kg, sc; type: functional; conditions: C57BL/6, sc, route subcutaneous; procedure, shortened: as §2
# Mus musculus [10] = test: Inhibition of 5'-TCTGACRTTCT-X-TCTTRCAGTCT-3'-induced IL12 production in C57BL/6 mouse pretreated before up to 48 hrs of induction at 10 mg/kg, sc; type: functional, organism-based; parameters: dose 10 mg/kg
# Procedure, shortened: (§3)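 C57BL/6 mice received antagonist or control 10 mg/kg sc, either with TLR9 agonist 0.25 mg/kg sc or up to 48 h before it. Serum IL-12 was measured 2 h after agonist. Two or three independent experiments; mean ± SEM, Student's t test versus PBS.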
# [11] = target: T1, Toll-like receptor 9 (Mus musculus); test: Agonist activity at mouse TLR9 expressed in HEK293 cells assessed as activation of NF-kappaB at 10 ug/mL by SEAP reporter gene assay; type: functional, cell-based
# Procedure, shortened: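 HEK293 cells stably expressing mouse TLR9 were transiently transfected with a SEAP reporter for 6 h. Compounds were added at 10 µg/mL for 18 h. SEAP was read with Quanti-Blue substrate and expressed as fold change in NF-κB activity.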
# Mus musculus [12] = test: Inhibition of 5'-TCTGACRTTCT-X-TCTTRCAGTCT-3'-induced IL12 production in C57BL/6 mouse treated 72 hrs before induction at 10 mg/kg, sc; type: functional; conditions: C57BL/6, sc, route subcutaneous; procedure, shortened: as §1
# Mus musculus [13] = test: Inhibition of 5'-TCTGACRTTCT-X-TCTTRCAGTCT-3'-induced IL12 production in C57BL/6 mouse at 10 mg/kg, sc; type: functional, organism-based; parameters: dose 10 mg/kg; procedure, shortened: as §3
# Mus musculus [14] = test: Inhibition of 5'-UGCUGUUCUG-X-GUCUUGUCGU-5'-induced MIG production in C57BL/6 mouse treated 72 hrs before induction at 10 mg/kg, sc; type: functional; conditions: C57BL/6, sc, route subcutaneous; procedure, shortened: as §2
smiles,measurement,setting,value
CO[C@@H]1[C@H](OP(=O)(S)OC[C@H]2O[C@@H](n3ccc(N)nc3=O)C[C@@H]2OP(=O)(S)OC[C@H]2O[C@@H](n3ccc4c(=O)[nH]c(N)nc43)C[C@@H]2OP(=O)(S)OC[C@H]2O[C@@H](n3cc(C)c(=O)[nH]c3=O)C[C@@H]2OP(=O)(S)OC[C@H]2O[C@@H](n3cc(C)c(=O)[nH]c3=O)C[C@@H]2OP(=O)(S)OC[C@H]2O[C@@H](n3ccc(N)nc3=O)C[C@@H]2OP(=O)(S)OC[C@H]2O[C@@H](n3cc(C)c(=O)[nH]c3=O)C[C@@H]2OP(=O)(S)OC[C@H]2O[C@@H](n3ccc(N)nc3=O)C[C@@H]2OP(=O)(S)OC[C@H]2O[C@@H](n3cc(C)c(=O)[nH]c3=O)C[C@@H]2OP(=O)(S)OC[C@H]2O[C@@H](n3cnc4c(=O)[nH]c(N)nc43)C[C@@H]2OP(=O)(S)OC[C@H]2O[C@@H](n3cc(C)c(=O)[nH]c3=O)C[C@@H]2O)[C@@H](COP(=O)(S)O[C@H]2[C@@H](OC)[C@H](n3cnc4c(=O)[nH]c(N)nc43)O[C@@H]2COP(=O)(S)O[C@H]2C[C@H](n3cc(C)c(=O)[nH]c3=O)O[C@@H]2COP(=O)(S)O[C@H]2C[C@H](n3ccc(N)nc3=O)O[C@@H]2COP(=O)(S)O[C@H]2C[C@H](n3cc(C)c(=O)[nH]c3=O)O[C@@H]2COP(=O)(S)O[C@H]2C[C@H](n3cnc4c(N)ncnc43)O[C@@H]2COP(=O)(S)O[C@H]2C[C@H](n3cc(C)c(=O)[nH]c3=O)O[C@@H]2COP(=O)(S)O[C@@H]2C[C@@H](n3ccc(N)nc3=O)O[C@H]2CO)O[C@H]1n1cnc2c(N)ncnc21 (some centres undefined),inhibition in vivo at 10 mg/kg,Mus musculus [1],≥ 50%
same,inhibition in vivo at 10 mg/kg,Mus musculus [2],≥ 50%
same,inhibition in vivo at 10 mg/kg,Mus musculus [3],≥ 50%
same,Activity,[4],Active
same,inhibition in vivo at 10 mg/kg,Mus musculus [5],≥ 50%
same,inhibition in vivo at 10 mg/kg,Mus musculus [6],≥ 50%
same,inhibition in vivo at 10 mg/kg,Mus musculus [7],≥ 50%
same,Activity,[8],inactive
same,inhibition in vivo at 10 mg/kg,Mus musculus [9],≥ 50%
same,Activity,Mus musculus [10],Active
same,Activity,[11],inactive
same,inhibition in vivo at 10 mg/kg,Mus musculus [12],≥ 50%
same,Activity,Mus musculus [13],Active
same,inhibition in vivo at 10 mg/kg,Mus musculus [14],≥ 50%
